Data set [1] can be described thus: Selectivity index, ratio of CC50 for cytotoxicity against human MT4 cells to EC50 for antiviral activity against HIV1 IIIB infected in human MT4 cells. Type of data set: toxicity, cell-based. To be noted: read-out: Ratio CC50/EC50. Put shortly: (§1)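 SI is CC50 divided by EC50. CC50 comes from MTT viability of uninfected MT-4 cells. EC50 comes from MTT-read protection of MT-4 cells infected with HIV-1 IIIB or HIV-2 ROD. Each value was run in at least triplicate.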

Data set [2] is described as follows: Cytotoxicity against human MT4 cells assessed as reduction in cell viability. Type of data set: toxicity, cell-based. Put shortly: (§2)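 Uninfected MT-4 cells were exposed to compound, and viability was read by the MTT method. […] Each value was run in at least triplicate and averaged from at least three independent experiments.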
The nature of data set [3]: Selectivity index, ratio of CC50 for cytotoxicity against human MT4 cells to EC50 for antiviral activity against HIV2 ROD infected in human MT4 cells. Type of data set: toxicity, cell-based. To be noted: read-out: Ratio CC50/EC50. Summed up: as §1
Data set [4] relates to Human immunodeficiency virus 2. In words: Antiviral activity against HIV-2 ROD infected in human MT4 cells assessed as protection against virus induced cytopathic effect. Type of data set: functional, organism-based. To be noted: Human immunodeficiency virus 2, ROD. Summed up: (§3)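 MT-4 cells were infected with HIV-1 IIIB or HIV-2 ROD, and cell viability was read by MTT. […] Each value was run in at least triplicate and averaged from at least three independent experiments.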
In general terms: Damage to the host cells serves as the signal in cytopathic effect assays.

Data set [5] concerns Human immunodeficiency virus 1. In words: Antiviral activity against HIV-1 IIIB infected in human MT4 cells assessed as protection against virus induced cytopathic effect. Type of data set: functional, organism-based. To be noted: Human immunodeficiency virus 1, IIIB. Summed up:
as §3

A short description of data set [6]: Selectivity ratio of EC50 for antiviral activity against HIV1 IIIB infected in human MT4 cells to EC50 for antiviral activity against HIV2 ROD infected in human MT4 cells. Type of data set: toxicity, cell-based. Put shortly: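 Ratio is EC50 against HIV-1 IIIB divided by EC50 against HIV-2 ROD. Both EC50 values come from MTT-read protection of infected MT-4 cells.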

The subject of data set [7] is Human immunodeficiency virus 2. Description: Antiviral activity against HIV2 ROD infected in human MT4 cells assessed as reduction in virus induced cytopathic effect measured after 5 days by MTT assay. Type of data set: functional, organism-based. To be noted: Human immunodeficiency virus 2, ROD, MT4, 120 h. Put shortly:
as §3

Data set [8] is described as follows: Metabolic stability in human liver microsomes assessed as parent compound remaining at 1 uM incubated for 60 mins in absence of NADPH by LC-MS/MS analysis. To be noted: 1 h. Type of data set: ADME, Microsome. Put shortly:
(§4)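 Human liver microsomes were used at a final 0.5 mg protein/mL, incubated 60 min with an NADPH regenerating system. The no-cofactor arm replaced NADPH with buffer. T1/2 came from linear regression of the kinetic data. CLint(mic) = (0.693/T1/2)/mg microsomal protein per mL. CLint(liver) was scaled by mg microsomal protein/g liver and g liver/kg body weight.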
(In general: Liver microsomes are a subcellular fraction often used to study metabolism.)

Data set [9] deals with Human immunodeficiency virus 1. In words: Antiviral activity against HIV1 IIIB infected in human MT4 cells assessed as reduction in virus induced cytopathic effect measured after 5 days by MTT assay. To be noted: Human immunodeficiency virus 1, IIIB, MT4, 120 h. Type of data set: functional, organism-based. Summed up:
as §3

Data set [10] has as its target Structural capsid protein (Human immunodeficiency virus 1) (UniProt Q76129). In words: Binding affinity to HIV-1 NL4.3 monomeric capsid protein assessed as residence time by SPR analysis. To be noted: filed as modulator. Summed up: (§5)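 SPR binding of compound to monomeric or disulfide-stabilised hexameric HIV-1 CA NL4.3 protein; koff, residence time and KD derived from isotherms, monomer/hexamer ratio = KD monomer/KD hexamer. Triplicate, SD.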
For orientation: In SPR one partner is held on a chip, and binding of the other changes the refractive index at the surface.

Data set [11] in a line: Metabolic stability in human liver microsomes assessed as parent compound remaining at 1 uM incubated for 60 mins in presence of NADPH by LC-MS/MS analysis. Type of data set: ADME, Microsome. To be noted: 1 h. Put shortly: as §4
The target of data set [12] is Structural capsid protein (Human immunodeficiency virus 1) (UniProt Q76129). Description: Binding affinity to HIV-1 NL4.3 hexameric capsid protein assessed as residence time by SPR analysis. To be noted: filed as modulator. Put shortly:
as §5

For data set [13] the target is unchanged. In words: Binding affinity to HIV-1 NL4.3 monomeric capsid protein assessed as Koff by SPR analysis. To be noted: filed as modulator. Put shortly:
as §5

Data set [14] is described as follows: Metabolic stability in human liver assessed as intrinsic clearance at 1 uM incubated for 60 mins in presence of NADPH by LC-MS/MS analysis. Type of data set: ADME, tissue-based. To be noted: read-out: CLH. Put shortly: as §4
Data set [15] in a line: Metabolic stability in human liver microsomes assessed as half-life at 1 uM incubated for 60 mins in presence of NADPH by LC-MS/MS analysis. Type of data set: ADME, Microsome.
Data set [16] concerns the target Structural capsid protein (Human immunodeficiency virus 1) (UniProt Q76129). In words: Binding affinity to HIV-1 NL4.3 hexameric capsid protein assessed as Koff by SPR analysis. To be noted: filed as modulator. Summed up:
as §5

The test system of data set [17] is Human immunodeficiency virus 1. In words: Antiviral activity against HIV1 NL4.3 infected in human U87.CD4.CXCR4 cells assessed as inhibition of early stage replication by measuring infection at 1 uM incubated for 48 hrs by microplate luminometer based single-round infection assay (reference value: 100.0 +/- 30.99%). Type of data set: functional. Details: scale not given: the % may be the effect or the level left.

A short description of data set [18]: Metabolic stability in human liver microsomes assessed as intrinsic clearance at 1 uM incubated for 60 mins in presence of NADPH by LC-MS/MS analysis. Type of data set: ADME, Microsome.
Data set [19] has as its system Human immunodeficiency virus 1. Description: Antiviral activity against HIV1 NL4.3 infected in human U87.CD4.CXCR4 cells assessed as inhibition of late stage replication by measuring infection at 1 uM incubated for 48 hrs by microplate luminometer based single-round infection assay (reference value: 100.0 +/- 18.40%). Type of data set: functional. Details: scale not given: the % may be the effect or the level left.

Data set [20] has as its target T1, Structural capsid protein (Human immunodeficiency virus 1, UniProt Q76129). In words: Binding affinity to HIV-1 NL4.3 hexameric capsid protein assessed as dissociation constant by SPR analysis.
Data set [21] deals with T1, Structural capsid protein. Description: Competitive binding affinity to HIV-1 NL4.3 hexameric capsid protein assessed as inhibition of CPSF6 binding to capsid protein by SPR analysis.
For data set [22], the target named is T1, Structural capsid protein. Description: Binding affinity to HIV-1 NL4.3 monomeric capsid protein assessed as dissociation constant by SPR analysis.
The nature of data set [23]: (§6) Cytotoxicity against human MT4 cells assessed as reduction in cell viability incubated for 5 days by MTT assay. To be noted: MT4 cells, time 5 day. Type of data set: toxicity, cell-based. Summed up: as §2
Data set [24] relates to Human immunodeficiency virus 1. In words: Selectivity ratio of Kd for HIV-1 NL4.3 monomeric capsid protein to Kd for HIV-1 NL4.3 hexameric capsid protein. Summed up: as §5
In data set [25] the target is Human immunodeficiency virus type 1 reverse transcriptase (Human immunodeficiency virus 1) (UniProt Q72547). To be noted: dose 100.0 nM.
The next data set deals with MT4. The data set is described as §6. Type of data set: toxicity, cell-based. To be noted: mt4, 120 h, time 5 day. Summed up:
as §2

T1 sequence (Q76129 whole entry): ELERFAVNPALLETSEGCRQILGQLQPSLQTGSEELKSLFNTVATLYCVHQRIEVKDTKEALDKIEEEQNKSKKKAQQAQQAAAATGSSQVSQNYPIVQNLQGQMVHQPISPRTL
Structural capsid protein (Human immunodeficiency virus 1), sequence (Q76129 as listed by the source): as the sequence (Q76129 whole entry) above

Consider `COc1ccc(N(C)C(=O)[C@H](Cc2cc(F)cc(F)c2)NC(=O)CN2CCN(S(=O)(=O)c3cccc(N)c3)CC2)cc1`, for which the selectivity ratio in data set [1] came to 679; in [3], 987. Moreover, the CC50 in data set [2] was 109000 nM. Moreover, the concentration giving a half-maximal response (EC50) in data set [4] was 110 nM; in [5], 160 nM. Further, in data set [6], the “Ratio EC50” value was 1.45.

Consider `COc1ccc(N(C)C(=O)[C@H](Cc2ccccc2)NC(=O)CN2CCN(S(=O)(=O)c3ccc(N)cc3)CC2=O)cc1`, for which the EC50 in data set [7] was determined as 30 nM; in [9] it was 280 nM; in data set [4] it was 30 nM; in data set [5] it was 280 nM. Also, the Stability worked out at 113.3% in data set [8] and 0% in data set [11]. The TIME in data set [10] came out at 1.67e-05 h; in data set [12], 0.000133 h. The K was found to be 13.4 s⁻¹ in data set [13] and 2.04 s⁻¹ in data set [16]. Also, in data set [14], the CLint scaled at 1 µM is 309 mL/min/kg. In [15] (microsomes, 1 h, 1 µM), the t1/2 stood at 240 s. The Activity in data set [17] was 0.092%; in [19] it was 0.807%. Besides, the microsomal CLint at 1 µM in [18] (liver microsomes, read-out: CLH) stood at 344 µL/min/mg.

With `O=C(O)Cc1ccccc1Nc1c(Cl)cccc1Cl` [DICLOFENAC], in data set [14], the CLint scaled at 1 µM is 280 mL/min/kg.

`COc1ccc(N(C)C(=O)[C@H](Cc2cc(F)cc(F)c2)NC(=O)CN2CCN(S(=O)(=O)c3ccc([N+](=O)[O-])cc3)CC2)cc1`: the selectivity ratio in data set [1] was 14.7; in data set [3] it was 30.9. Besides, in data set [2], the CC50 amounted to 14800 nM. For the same molecule, the EC50 is 480 nM in data set [4] and 1010 nM in [5]. Moreover, the “Ratio EC50” value in data set [6] stood at 2.1.

As for `COc1ccc(N(C)C(=O)[C@H](Cc2ccccc2)NC(=O)Cc2c(C)[nH]c3ccccc23)cc1`, the Kd in data set [20] was 47 nM; in data set [22] it was 969 nM. For the same molecule, the IC50 in data set [21] worked out at 26.6 nM. The EC50 in [7] is 2220 nM; in [9], 800 nM; in data set [4], 4160 nM; in data set [5], 750 nM. In addition, the figures for the Stability in data set [8] and in data set [11] were 106.1% and 0%, respectively. The TIME in [10] was found to be 0.000183 h; in [12], 0.00772 h. Moreover, the K in data set [13] is 1.58 s⁻¹; in data set [16], 0.036 s⁻¹. The half-life at 1 µM in data set [15] (liver microsomes) is 42 s. The CC50 at 120 h in [23] is above 32300 nM. The Activity is on record as 0.07% in data set [17] and 4.185% in data set [19]. Moreover, in data set [18] (microsomes, 1 h, 1 µM), the CLH amounted to 2114.6 µL/min/mg. The Selectivity ratio in data set [24] amounted to 20.6.

Take `Cc1cc(/C=C/C#N)cc(C)c1Nc1ccnc(Nc2ccc(C#N)cc2)n1`: in data set [25], the inhibition came out at 50%.

Regarding `COc1ccc(N(C)C(=O)[C@H](Cc2cc(F)cc(F)c2)NC(=O)CN2CCN(S(=O)(=O)c3ccc(C)cc3)CC2)cc1`, the selectivity ratio in [1] is above 224; in [3] it was above 1700. Further, the CC50 in data set [2] was above 204000 nM. In addition, the EC50 in data set [4] is 120 nM; in [5] it was 910 nM. In addition, in data set [6], the “Ratio EC50” value amounted to 7.58.

In the case of `COc1ccc(N(C)C(=O)[C@H](Cc2cc(F)cc(F)c2)NC(=O)CN2CCN(S(=O)(=O)c3ccc(N)cc3)CC2)cc1`, the selectivity ratio in data set [1] stood at 977; in data set [3], 2340. Further, in data set [2], the 50% cytotoxic concentration (CC50) turned out to be 117000 nM. In addition, the results for the EC50 in data set [4] and in data set [5] were 50 nM and 120 nM, respectively. Further, the “Ratio EC50” value in [6] worked out at 2.4.

Turning to `COc1ccc(-n2c([C@H](Cc3ccccc3)NC(=O)CN3CCN(S(=O)(=O)c4ccc([N+](=O)[O-])cc4)CC3=O)nc3ccccc3c2=O)cc1`, the EC50 amounted to 570 nM in data set [7] and 1510 nM in data set [9]. For the same molecule, the selectivity ratio is above 119 in data set [1] and above 312 in [3]. For the same molecule, in data set [6], the “Ratio EC50” value is reported as 2.65. Also, the CC50 in the data set with MT4 is above 179000 nM.

For orientation: CC50 means the concentration at which the toxic effect on the cells reaches its halfway point. The term EC50 denotes the midpoint of the concentration-response curve. The Kd is a measure of binding affinity in units of concentration. In general, IC50 refers to the concentration that inhibits the measured activity by half. By half-life is commonly meant the time in which the quantity being followed falls by half. A word on the inhibition: it is the change of the read-out against control, counted positive when it falls.

The record behind these values is ChEMBL document CHEMBL5344428, “Discovery, Crystallographic Studies, and Mechanistic Investigations of Novel Phenylalanine Derivatives Bearing a Quinazolin-4-one Scaffold as Potent HIV Capsid Modulators” (J Med Chem, 2023).
